Experimental data of several laboratories.
Lines come from different studies, so protocols differ.
Target: cGMP-dependent protein kinase 2 (PRKG2, Homo sapiens, UniProt Q13237)

SMILES	observed	action	method	tested at	endpoint	value
COc1cc2ncnc(Nc3ccc(Oc4ccccc4)cc3C)c2cc1OC	enzyme activity	inhibitor	–	1 µM	inhibition	3%
CN(C)c1ncnc(-c2ccc3nc(Nc4cc(CN5CCN(C(=O)CC(F)(F)F)CC5)ccn4)[nH]c3c2)c1Cl	cell-free assay	–	competition with immobilised ligand	1 µM	remaining binding	40%
COc1cc(Cl)c(C(=O)N[C@@H](CN[C@H]2CC[C@@H](N)CC2)Cc2ccc(C#N)cc2)cc1-c1ccc(CN[C@H](C)c2ccc(C)cc2)o1	enzyme activity	inhibitor	–	1 µM	remaining activity	98%
Cc1ccc(C(=O)Nc2ccc(CN3CCN(C)CC3)c(C(F)(F)F)c2)cc1C#Cc1cnc2cccnn12	enzyme activity	inhibitor	–	23.5 nM	remaining activity	82%
Nc1nc(Nc2ccc(S(N)(=O)=O)cc2)nn1C(=O)c1c(F)cccc1F	cell-free assay	–	–	0.5 µM	remaining signal	92.2%
C=CC(=O)Nc1cc(Nc2nccc(Nc3cc(Cl)c(F)cc3C(C)(C)O)n2)c(OC)cc1N1CC[C@@H](N(C)C)C1	enzyme activity	inhibitor	–	1 µM	inhibition	-8%
Cc1sc(C(=O)NC2COC2)cc1-n1cc(NC(=O)Nc2c(F)cccc2Cl)cn1	enzyme activity	inhibitor	–	10 µM	remaining activity	100%
O=C(Nc1cccnn1)N1CCC(=Cc2cccc(Oc3ccc(C(F)(F)F)cn3)c2)CC1	cell-free assay	–	competition with immobilised ligand	1 µM	remaining binding	100%
C#Cc1cccc(Nc2ncnc3cc(OCCOC)c(OCCOC)cc23)c1	cell-free assay	–	–	0.5 µM	remaining signal	107%
Cn1cnc(Br)c1C1=CN(c2ncnc3[nH]cnc23)CCS1	enzyme activity	inhibitor	radiometric	2 µM	inhibition	91.7%
CSc1cccnc1N1CCN(Cc2nc3ccccc3[nH]2)CC1	cell-free assay	–	competition with immobilised ligand	1 µM	remaining binding	94%
CN(C)C1CCN(CC#Cc2nn(C3CCCC3)c3nc(NCc4ccccc4)ncc23)C1 (stereo not shown)	enzyme activity	inhibitor	FRET	10 µM	inhibition	5%
CCCS(=O)(=O)Nc1ccc(F)c(C(=O)c2c[nH]c3ncc(-c4ccc(Cl)cc4)cc23)c1F	enzyme activity	inhibitor	–	1 µM	inhibition	< 10%
CN([C@@H]1CCc2c(CC(=O)O)c3ccccc3n2C1)S(=O)(=O)c1ccc(F)cc1	cell-free assay	–	competition with immobilised ligand	1 µM	remaining binding	100%
CN1CC(Oc2cnc(C#N)cc2-c2ccn3nc(NC(=O)C4CC4)cc3c2)C1	enzyme activity	inhibitor	–	1 µM	inhibition	1%
Nc1ncnc2occ(-c3ccc(NC(=O)Nc4cc(C(F)(F)F)ccc4F)cc3)c12	cell-free assay	inhibitor	–	20 µM	remaining signal	76%
CC1=C(C#N)[C@@H](c2ccc3[nH]nc(C)c3c2)C(C#N)=C(c2ccc(Cl)cc2)N1	cell-free assay	–	competition with immobilised ligand	1 µM	remaining binding	100%
CC(C)(C)c1nc(-c2cccc(NS(=O)(=O)c3c(F)cccc3F)c2F)c(-c2ccnc(N)n2)s1	enzyme activity	inhibitor	radiometric	1 µM	remaining activity	102%
O=C1Nc2ccc(Cl)cc2C1=Cc1cc(Cl)c(O)c(Cl)c1	cell-free assay	–	–	0.5 µM	remaining signal	97%
